A number with no mark means an inactive call. Results filed as inconclusive are left out. Active and inactive are the calls of the source.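 The calls were made as follows, unless noted: active = inhibition over a set limit, the all-compound mean plus 3 SD, in both replicate runs; inconclusive = over that limit in just one replicate run; inactive = at or under that limit in both runs.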
Experiments:
[1] = OD615 S. cerevisiae growth inhibition, permissive medium, pilot counter-assay, permissive growth control for S. cerevisiae lifespan shortening project (AID 705;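 active = growth inhibition above 25% in both replicates, a cutoff set 3 SD above the mean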); settings: OD615, 24 h, at 10 µM, hits give high values
In short: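 assay system = Saccharomyces cerevisiae strain carrying genetically modified DeaD replicative-lifespan system | technique = absorbance (optical density) at 615 nm | buffer or medium = permissive raffinose/galactose medium | timing = cells pre-grown 4 h, then 24 h compound exposure, 30 °C humidified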

[2] = Restrictive medium S. cerevisiae growth inhibition, OD615, pilot screen of yeast lifespan reduction project, restrictive growth control (AID 706;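 active = growth inhibition above a set limit, 3 SD over mean compound inhibition, in both replicates, cut at about 43% in these data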;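 also: modified DeaD lifespan yeast strain shifted to restrictive glucose medium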); settings: OD615, 48 h, at 10 µM, hits give high values
In short: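 System: modified S. cerevisiae. Buffer or medium: CSMM-D glucose medium. Incubation: 4 h pre-growth plus 48 h compound exposure, 30 °C. Detection: absorbance (optical density) measured at 615 nm.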

[3] = viability gain of MRP-1-high H69AR cells under doxorubicin, pilot screen, MRP-1 activator project, CellTiter-Glo, duplicate (AID 807;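 active = viability increase at or above a cutoff of the median across tested compounds plus 3 SD, cut at about 8.5% in these data, passing the limit was not always enough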;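 also: compound pretreatment 18-22 h then 72 h combined with doxorubicin; 0% = doxorubicin alone and 100% = vehicle without doxorubicin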); settings: H69AR viability with doxorubicin, CellTiter-Glo luminescence; at 10 µM; hits give high values
[4] = growth suppression of beta-catenin knockout HCT116, pilot screen, human colon tumor cells (AID 823;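 active = cell viability at or below a set limit in both duplicate runs, the limit being the all-compound median minus 4 SD, cut at about 23% in these data, passing the limit was not always enough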;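 also: 0% = wells killed by 20 µM Hyamine and 100% = untreated DMSO cell wells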); settings: CellTiter-Glo, 60 h, at 10 µM, hits give low values
[5] = growth suppression of PTEN-deleted HCT116, pilot screen, cell-based, HCT116 clonal line, CellTiter-Glo (AID 824;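 active = viability at or below 27.92% in each of two runs, the all-compound median minus 4 SD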;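 also: 0% = 20 µM Hyamine control and 100% = vehicle cell control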); settings: 60 h, at 10 µM, hits give low values
[6] = inhibitors of the yeast RAM network, pilot screen, dse1pr::URA3 reporter, 5-FOA selection (AID 869);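 also: 0% = DMSO wells with no growth and 100% = 10 µM 1-NA-PP1 with full growth; RAM network block rescues cells from 5-FOA so hits raise OD615 growth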; settings: S. cerevisiae dse1pr::URA3 5-FOA growth, OD615, 2 d; at 10 µM; hits give high values; strain carries analog-sensitive mutant Cbk1 kinase
[7] = RAM signaling pathway blockade in yeast – S. cerevisiae, Pdr1DBD-CYC8 efflux-inhibited sensitized strain, primary screen (AID 1298;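 active = RAM network inhibition above 8.4% in each of two replicates, 3 SD over the compound average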;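 also: 0% = DMSO untreated cells without growth and 100% = 10 µM 1-NA-PP1 full growth; higher means more yeast growth rescued from 5-FOA killing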); settings: S. cerevisiae cbk1-as DSE1-URA3 strain, 5-FOA growth OD615, 2 d; at 50 µM; hits give high values

Compound | growth inhibition [1] [%] | growth inhibition [2] | viability increase [3] [%] | viability [4] [%] | viability [5] [%] | inhibition [6] [%] | RAM network inhibition [7] [%]
CC(C)C(=O)Nc1c(C(=O)c2ccc(F)cc2)oc2ccccc12 | -8.13 | -2.55% | 0.04 | 105 | 91.2 | 1.55 | 1.81
Cn1c(NC(=O)Cc2cccs2)cc(=O)n(C)c1=O | 5.64 | 5.55% | -0.45 | 105 | 101 | 1.26 | -2.37
O=C(CCCn1c(=O)oc2ccccc21)N1CCc2ccccc2C1 | -8.29 | -14.1% | -4.06 | 94.3 | 95.2 | 1.48 | 4.82
C=CCNC(=O)C1CC(=O)N(c2ccc(Br)cc2)C1 (configuration not stated) | -16.9 | -14.1% | -1.65 | 95.5 | 95.3 | 0.655 | 0.56
CCOc1ccc(NS(=O)(=O)c2ccc3[nH]c(=O)oc3c2)cc1 | -11.6 | -10.5% | 1.01 | 101 | 92.6 | 3.46 | 4.48
CCCn1c(-c2ccc(OC)cc2)nc2ccccc21 | -16.6 | -12.9% | -0.51 | 74.4 | 71.9 | 2.18 | 7.97
Cn1nc(-c2ccc(Cl)cc2)c2cc(C(=O)NCc3ccco3)sc21 | -1.08 | -3.58% | -7.27 | 59.6 | 47 | 2.54 | 5.89
COc1ccc(-n2c(Cc3cccn3C)nnc2SCC(=O)N2CCCC2)cc1 | 11.1 | 49.5% (active) | -0.77 | 96.1 | 98.5 | 0.04 | 0.93
COc1cccc(C2N(c3ccc(Cl)cc3)C(=O)C3CCCN32)c1 (configuration not stated) | -5.56 | 1.89% | 0.15 | 97.5 | 94.5 | 1.04 | 0
CCOCCn1c(N(C)Cc2ccccc2)nc2c1c(=O)[nH]c(=O)n2C | -10.9 | -6.11% | 0.04 | 101 | 95.6 | 0.985 | 5.77
CCN1CCN(CC(=O)Nc2ccc3c(c2)OCO3)C(=O)C1=O | -18.6 | -4.2% | -0.45 | 101 | 100 | 0.7 | 6.72
COC(=O)C1C2C=CC3(CN(c4ccc(Cl)c(F)c4)C(=O)C13)O2 (configuration not stated) | -5.96 | 0.405% | -1.28 | 94.6 | 91.8 | 1.67 | 2.93
CC(C)N1C(=O)CCC1C(=O)NCc1ccccc1Cl (configuration not stated) | -8.36 | -6.72% | -2.27 | 96 | 98.9 | 1.68 | 0.01
COc1ccc(N)cc1C#N | -7.31 | -5.58% | -3.17 | 98.5 | 93.6 | 1.06 | 1.63
CCc1ccc(C(=O)NCc2cccs2)s1 | -5.71 | 4.03% | 1.53 | 104 | 97.1 | 0.715 | -1.7
O=C(c1cc(-c2ccccc2O)on1)N1CCCC1 | -4.15 | -3.9% | -4.17 | 105 | 90.7 | 3.37 | 6.42
CCN(CC)C(=O)Nc1cnc2ccccc2c1 | -17.2 | -8.12% | -2.72 | 93.5 | 96.4 | 0.115 | 5.38
COc1ccc(-c2nc(C#N)c(NC(C)C)o2)cc1 | -4.08 | -2.25% | -0.02 | 90.4 | 93.8 | 2.67 | 3.99

Compound | growth inhibition [1] [%] | growth inhibition [2] | viability increase [3] [%] | viability [4] [%] | viability [5] [%] | inhibition [6] [%] | RAM network inhibition [7] [%]
Cc1ccc(-n2c(SCC(=O)NCC3CCCO3)nc3c(c2=O)SCC3)cc1 (configuration not stated) | -10.7 | -16.9% | -1.96 | 100 | 96.7 | 3.09 | 2.18
COC(=O)c1c(NC(=O)CSc2nnnn2-c2ccccc2)sc2c1CCC(C)C2 (configuration not stated) | -21.3 | -21.2% | -1.07 | 84.4 | 78.3 | 2.46 | 10.1
CCC1(C)C2(C#N)C(N)=NC(OC)(OC)C12C#N (configuration not stated) | -5.98 | -10.1% | -0.83 | 106 | 99.3 | 1.41 | 2.07
Cc1cc(C)n(/N=C/c2c[nH]c3ccccc23)c(=O)c1 | -12.3 | -5.84% | -3.53 | 100 | 102 | 0.785 | 2.38
COCCN(CCOC)C(=O)c1cc2sc3ccccc3c2s1 | -6.12 | -4.95% | 0.72 | 92.4 | 90.4 | 0.11 | 0.31
O=C1CC(Nc2ccc(N3CCOCC3)cc2)C(=O)N1c1ccccc1F (configuration not stated) | 1.41 | -5.97% | -2.99 | 110 | 105 | 1.53 | 5.38
CCc1ccc2[nH]cc(C(=O)OCCOC)c(=O)c2c1 | -19.9 | 0.075% | -1.15 | 88 | 87.5 | 1.91 | 1.6
COc1ccc(-n2nc3cc(C)c(NC(=O)CC(C)C)cc3n2)cc1 | -7.39 | -3.86% | -0.97 | 94 | 92.2 | 0.405 | 3.76
COc1ccc(-c2nnc(SCC(=O)NC(C)c3ccccc3)o2)cc1OC (configuration not stated) | -1.92 | -14.2% | -1.24 | 106 | 96 | 1.04 | 1.77
Cc1noc(/C=C/N(C)C)c1S(=O)(=O)N1CCN(c2ccccc2)CC1 | -14.8 | -3.67% | -2.94 | 95.9 | 90.8 | 2.37 | 7.31
CCCCN(C)CCC(=O)Nc1ccc(OC)cc1OC | -0.81 | -1.21% | -3.73 | 88.5 | 86.4 | 2.29 | -1.48
COc1ccc(CN2CCCCC2c2cccnc2)c(OC)c1C (configuration not stated) | -1.37 | 0.92% | -2.86 | 92.1 | 99 | 1.25 | 1.37
COc1ccc(NC(=O)Nc2ccc3nccnc3c2)cc1 | -13.5 | -17.2% | -4.49 | 67.5 | 68.7 | 1.81 | 3.72
CCCn1c(NCc2ccc(N(C)C)cc2)nc2ccccc21 | -11.6 | -8.42% | -1.82 | 70.8 | 70.9 | 0.405 | 5.4
O=C1CC(c2ccc(S(=O)(=O)NC3CC3)cc2)CN1 (configuration not stated) | -9.26 | -7.47% | -2.08 | 110 | 103 | 0.075 | -0.6
CC1=CS/C(=C(/C#N)C(=O)NCc2ccco2)N1c1ccccc1 | -0.435 | -4.64% | -2.99 | 117 | 97.6 | 2.08 | 1.49
O=C(Cn1nc(C(=O)O)c2ccccc2c1=O)NCC1CCCO1 (configuration not stated) | -4.73 | -13.3% | -0.44 | 103 | 102 | 1.71 | 6.89
CC1CCc2nn(CC(=O)NCc3ccco3)cc2C1 (configuration not stated) | 8.89 | 2.02% | -3.13 | 92.7 | 88.2 | 2.08 | 5.3
